Test results: ChEMBL document CHEMBL1135426, “Synthesis, receptor potency, and selectivity of halogenated diphenylpiperidines as serotonin 5-HT2A ligands for PET or SPECT brain imaging” (J Med Chem, 2002)
pKi: −log10 of the molar value.

How the values were obtained:
[1] = molecular target: T1, 5-hydroxytryptamine receptor 2A (Homo sapiens, UniProt P28223); test: Tested on genetically transfected COS7 cell membranes selectively expressing human 5-hydroxytryptamine 2A receptor, using [3H]ketanserin as radioligand; format: cell-based, COS-7
T1 sequence (P28223 whole entry): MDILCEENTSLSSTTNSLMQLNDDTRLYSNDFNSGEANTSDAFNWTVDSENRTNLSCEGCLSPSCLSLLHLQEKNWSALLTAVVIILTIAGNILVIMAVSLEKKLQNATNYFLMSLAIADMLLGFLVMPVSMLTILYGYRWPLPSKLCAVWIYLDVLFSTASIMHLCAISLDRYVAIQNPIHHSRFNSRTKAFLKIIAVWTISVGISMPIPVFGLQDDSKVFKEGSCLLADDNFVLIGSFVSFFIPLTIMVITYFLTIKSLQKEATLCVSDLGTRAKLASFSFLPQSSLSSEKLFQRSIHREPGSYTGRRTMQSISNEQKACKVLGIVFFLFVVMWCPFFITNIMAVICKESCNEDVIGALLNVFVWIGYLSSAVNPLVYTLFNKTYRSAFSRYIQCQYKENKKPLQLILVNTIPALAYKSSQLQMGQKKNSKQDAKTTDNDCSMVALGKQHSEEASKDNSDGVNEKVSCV
Method in brief: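 Membranes of transfected COS-7 cells expressing human 5-HT2A, with 1.0 nM [3H]ketanserin, room temperature, 60 min. 10 µM altanserin as blank. Filtration and scintillation counting. Competition curves over ≥6 concentrations yield IC50 ± SE. Ki obtained by Cheng-Prusoff from the radioligand apparent Kd.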

[2] = molecular target: T2, 5-hydroxytryptamine receptor 2C (Homo sapiens, UniProt P28335); test: Tested on transfected cell membranes selectively expressing human 5-hydroxytryptamine 2C receptor using [3H]mesulergine
T2 sequence (P28335 whole entry): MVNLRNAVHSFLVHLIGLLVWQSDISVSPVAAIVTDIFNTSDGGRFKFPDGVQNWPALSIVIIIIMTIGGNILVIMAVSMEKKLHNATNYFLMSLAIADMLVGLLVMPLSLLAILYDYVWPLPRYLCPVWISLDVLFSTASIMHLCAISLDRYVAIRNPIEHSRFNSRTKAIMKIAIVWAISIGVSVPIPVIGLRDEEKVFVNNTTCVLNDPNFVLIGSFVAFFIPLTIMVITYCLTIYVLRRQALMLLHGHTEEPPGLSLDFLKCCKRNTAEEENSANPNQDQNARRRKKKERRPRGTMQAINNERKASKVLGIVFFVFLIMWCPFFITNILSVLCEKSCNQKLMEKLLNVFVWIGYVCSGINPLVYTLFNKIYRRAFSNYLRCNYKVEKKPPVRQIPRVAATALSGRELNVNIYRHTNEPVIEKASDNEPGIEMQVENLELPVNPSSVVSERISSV
Method in brief: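 Transfected cell membranes expressing human 5-HT2C, incubated with 0.80 nM [3H]mesulergine at room temperature for 60 min. Nonspecific binding with 10 µM clozapine. Filtration and scintillation counting. IC50 ± SE from concentration-inhibition curves, converted to Ki by Cheng-Prusoff using the radioligand Kd.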

[3] = molecular target: 5-hydroxytryptamine receptor 6 (Homo sapiens, UniProt P50406); test: Tested on cell membranes from transfected cells selectively expressing human 5-hydroxytryptamine 6 receptor incubated with 1 nM [3H]LSD
Sequence of 5-hydroxytryptamine receptor 6 (P50406 whole entry): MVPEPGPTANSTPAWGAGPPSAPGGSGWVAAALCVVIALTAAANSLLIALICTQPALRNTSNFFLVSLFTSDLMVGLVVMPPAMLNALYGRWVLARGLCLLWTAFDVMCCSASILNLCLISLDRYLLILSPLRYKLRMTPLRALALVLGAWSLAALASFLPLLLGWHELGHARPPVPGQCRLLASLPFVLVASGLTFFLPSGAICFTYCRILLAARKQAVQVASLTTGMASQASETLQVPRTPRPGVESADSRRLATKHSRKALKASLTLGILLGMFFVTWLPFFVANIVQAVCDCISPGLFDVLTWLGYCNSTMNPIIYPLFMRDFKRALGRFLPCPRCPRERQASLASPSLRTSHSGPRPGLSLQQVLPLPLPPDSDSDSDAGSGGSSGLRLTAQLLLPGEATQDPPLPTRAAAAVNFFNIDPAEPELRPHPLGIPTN
Method in brief: (§1)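 Membranes (1-10 µg protein) from transfected cells expressing human 5-HT6 or 5-HT7, incubated with 1 nM [3H]LSD, room temperature, 90 min, in the dark. 10 µM clozapine as blank. Filter harvest and tritium counting. IC50 from multi-concentration competition, converted to Ki via Cheng-Prusoff.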

[4] = molecular target: 5-hydroxytryptamine receptor 7 (Homo sapiens, UniProt P34969); test: Tested on cell membranes from transfected cells selectively expressing human 5-hydroxytryptamine 7 receptor incubated with 1 nM [3H]LSD; method in brief: as §1
Sequence of 5-hydroxytryptamine receptor 7 (P34969 whole entry): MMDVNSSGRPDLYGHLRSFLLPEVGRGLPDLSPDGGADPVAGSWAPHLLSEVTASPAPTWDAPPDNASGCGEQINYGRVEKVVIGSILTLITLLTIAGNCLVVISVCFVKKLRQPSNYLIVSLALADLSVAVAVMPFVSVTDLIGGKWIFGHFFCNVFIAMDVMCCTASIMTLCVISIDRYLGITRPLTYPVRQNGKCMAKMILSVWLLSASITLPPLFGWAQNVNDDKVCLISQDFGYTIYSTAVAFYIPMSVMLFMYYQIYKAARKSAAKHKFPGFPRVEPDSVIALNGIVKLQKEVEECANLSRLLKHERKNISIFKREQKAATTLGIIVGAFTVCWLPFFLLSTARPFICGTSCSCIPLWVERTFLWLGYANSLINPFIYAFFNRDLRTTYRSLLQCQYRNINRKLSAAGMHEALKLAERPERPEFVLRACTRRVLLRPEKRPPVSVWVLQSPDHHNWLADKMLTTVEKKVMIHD

[5] = molecular target: T3, Adrenergic receptor alpha-2 (Rattus norvegicus, UniProt P22086+P19328+P22909); test: Binding affinity (Ki) at Alpha-2 adrenergic receptor homogenates of whole rat brain were incubated [3H]MK-912 for 80 min at room temperature, using […] as the blank agent; format: tissue-based
T3 sequence (P22086 whole entry): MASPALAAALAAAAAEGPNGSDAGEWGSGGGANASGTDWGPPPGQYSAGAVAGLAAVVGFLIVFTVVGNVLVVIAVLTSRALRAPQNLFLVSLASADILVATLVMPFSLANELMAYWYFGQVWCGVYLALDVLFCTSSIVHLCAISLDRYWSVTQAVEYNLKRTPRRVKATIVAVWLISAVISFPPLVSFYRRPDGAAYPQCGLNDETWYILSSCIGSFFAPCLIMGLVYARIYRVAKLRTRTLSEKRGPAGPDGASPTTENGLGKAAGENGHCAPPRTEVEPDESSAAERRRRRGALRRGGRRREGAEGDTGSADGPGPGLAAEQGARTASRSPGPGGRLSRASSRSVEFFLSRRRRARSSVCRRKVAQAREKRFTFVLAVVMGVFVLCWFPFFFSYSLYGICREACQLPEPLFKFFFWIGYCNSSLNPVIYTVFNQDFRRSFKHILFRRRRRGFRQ
T3 sequence (P19328 whole entry): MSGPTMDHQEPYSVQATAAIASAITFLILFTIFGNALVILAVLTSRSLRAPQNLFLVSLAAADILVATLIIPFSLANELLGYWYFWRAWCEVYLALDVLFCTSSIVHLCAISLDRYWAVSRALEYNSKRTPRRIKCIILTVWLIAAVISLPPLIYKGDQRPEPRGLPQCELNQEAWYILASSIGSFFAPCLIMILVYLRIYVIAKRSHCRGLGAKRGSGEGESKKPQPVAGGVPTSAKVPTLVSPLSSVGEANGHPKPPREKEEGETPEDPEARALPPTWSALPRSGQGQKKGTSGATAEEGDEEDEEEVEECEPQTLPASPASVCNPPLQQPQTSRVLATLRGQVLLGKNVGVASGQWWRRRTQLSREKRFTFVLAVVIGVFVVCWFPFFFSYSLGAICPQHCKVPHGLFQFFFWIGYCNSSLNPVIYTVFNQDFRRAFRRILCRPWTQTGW
T3 sequence (P22909 whole entry): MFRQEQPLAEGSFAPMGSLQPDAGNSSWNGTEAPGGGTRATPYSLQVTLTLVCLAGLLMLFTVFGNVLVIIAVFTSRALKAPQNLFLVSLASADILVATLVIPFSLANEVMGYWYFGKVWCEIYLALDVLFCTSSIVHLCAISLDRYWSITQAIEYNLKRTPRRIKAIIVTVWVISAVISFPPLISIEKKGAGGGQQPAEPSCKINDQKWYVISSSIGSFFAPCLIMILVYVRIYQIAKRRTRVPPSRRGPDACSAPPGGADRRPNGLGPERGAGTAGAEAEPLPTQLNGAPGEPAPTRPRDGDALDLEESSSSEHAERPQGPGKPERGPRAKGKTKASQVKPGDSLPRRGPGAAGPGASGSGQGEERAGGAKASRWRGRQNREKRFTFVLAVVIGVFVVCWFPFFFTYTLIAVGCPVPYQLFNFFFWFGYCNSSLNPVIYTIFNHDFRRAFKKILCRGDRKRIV
Method in brief: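 Whole rat brain homogenate (minus cerebellum) with 1.0 nM [3H]MK-912, 80 min at room temperature. 10 µM phentolamine defines nonspecific binding. Filter harvest and scintillation counting. Concentration-inhibition curves (≥6 concentrations) give IC50 ± SE, converted to Ki via Cheng-Prusoff with the radioligand's apparent Kd.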

[6] = molecular target: T4, Adrenergic receptor alpha-1 (Rattus norvegicus, UniProt P15823+P23944+P43140); test: Binding affinity (Ki) at Alpha-1 adrenergic receptor using rat brain cells with prazosin (0.20 nM) as a radioligand and […] as a blank agent; format: cell-based
T4 sequence (P15823 whole entry): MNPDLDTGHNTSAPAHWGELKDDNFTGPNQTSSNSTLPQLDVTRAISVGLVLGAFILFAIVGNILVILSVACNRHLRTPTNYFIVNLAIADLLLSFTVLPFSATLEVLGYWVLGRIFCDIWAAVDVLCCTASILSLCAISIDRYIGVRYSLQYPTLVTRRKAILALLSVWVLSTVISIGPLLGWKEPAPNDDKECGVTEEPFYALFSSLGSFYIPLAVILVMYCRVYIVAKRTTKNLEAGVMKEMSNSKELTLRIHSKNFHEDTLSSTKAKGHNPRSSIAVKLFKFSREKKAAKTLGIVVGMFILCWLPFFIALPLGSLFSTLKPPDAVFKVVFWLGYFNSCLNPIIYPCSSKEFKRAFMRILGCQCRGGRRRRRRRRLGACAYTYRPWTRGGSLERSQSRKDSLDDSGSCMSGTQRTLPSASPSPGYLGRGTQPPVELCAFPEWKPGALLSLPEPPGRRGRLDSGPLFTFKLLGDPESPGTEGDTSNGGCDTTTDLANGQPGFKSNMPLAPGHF
T4 sequence (P23944 whole entry): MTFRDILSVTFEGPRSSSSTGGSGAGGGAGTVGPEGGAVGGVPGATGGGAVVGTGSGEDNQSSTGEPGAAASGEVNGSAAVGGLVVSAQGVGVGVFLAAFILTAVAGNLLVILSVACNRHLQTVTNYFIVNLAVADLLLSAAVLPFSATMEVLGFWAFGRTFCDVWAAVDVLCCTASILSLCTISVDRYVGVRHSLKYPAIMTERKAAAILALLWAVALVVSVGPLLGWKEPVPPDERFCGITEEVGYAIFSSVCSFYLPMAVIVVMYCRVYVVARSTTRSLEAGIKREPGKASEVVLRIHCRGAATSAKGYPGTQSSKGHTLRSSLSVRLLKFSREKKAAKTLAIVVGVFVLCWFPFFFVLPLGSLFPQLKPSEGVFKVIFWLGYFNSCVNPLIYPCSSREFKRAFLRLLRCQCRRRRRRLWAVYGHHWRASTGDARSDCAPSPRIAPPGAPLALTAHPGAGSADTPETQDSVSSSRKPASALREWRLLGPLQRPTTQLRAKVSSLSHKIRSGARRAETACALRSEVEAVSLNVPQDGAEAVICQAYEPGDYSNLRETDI
T4 sequence (P43140 whole entry): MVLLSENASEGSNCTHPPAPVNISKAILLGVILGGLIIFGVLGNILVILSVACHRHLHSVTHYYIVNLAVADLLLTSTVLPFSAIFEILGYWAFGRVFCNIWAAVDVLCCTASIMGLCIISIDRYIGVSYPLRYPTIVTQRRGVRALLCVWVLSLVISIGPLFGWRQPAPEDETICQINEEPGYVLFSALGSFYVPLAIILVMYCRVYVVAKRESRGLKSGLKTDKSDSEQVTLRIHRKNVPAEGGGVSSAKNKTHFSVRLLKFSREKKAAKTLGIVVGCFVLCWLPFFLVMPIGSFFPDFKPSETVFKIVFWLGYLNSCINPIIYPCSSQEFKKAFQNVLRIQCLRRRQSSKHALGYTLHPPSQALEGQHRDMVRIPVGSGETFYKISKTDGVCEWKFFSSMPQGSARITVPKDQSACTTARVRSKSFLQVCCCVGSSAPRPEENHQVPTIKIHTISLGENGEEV
Method in brief: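 Whole rat brain homogenate (excluding cerebellum) incubated with 0.20 nM [3H]prazosin, 30 °C, 30 min. Nonspecific binding defined with 2 µM phentolamine. Filtration harvest, tritium counted by scintillation. Screened at 1 and 10 µM; ≥6 concentrations if ≥30% inhibition at 1 µM. IC50 from curve fit, converted to Ki by Cheng-Prusoff using the radioligand Kd.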

D(2) dopamine receptor = D(2) dopamine receptor (Rattus norvegicus, UniProt P61169); test: Binding affinity (Ki) at Dopamine receptor D2 using rat caudate cells with nemonapride (0.075 nM) as a radioligand and […] as a blank agent
Sequence of D(2) dopamine receptor (P61169 whole entry): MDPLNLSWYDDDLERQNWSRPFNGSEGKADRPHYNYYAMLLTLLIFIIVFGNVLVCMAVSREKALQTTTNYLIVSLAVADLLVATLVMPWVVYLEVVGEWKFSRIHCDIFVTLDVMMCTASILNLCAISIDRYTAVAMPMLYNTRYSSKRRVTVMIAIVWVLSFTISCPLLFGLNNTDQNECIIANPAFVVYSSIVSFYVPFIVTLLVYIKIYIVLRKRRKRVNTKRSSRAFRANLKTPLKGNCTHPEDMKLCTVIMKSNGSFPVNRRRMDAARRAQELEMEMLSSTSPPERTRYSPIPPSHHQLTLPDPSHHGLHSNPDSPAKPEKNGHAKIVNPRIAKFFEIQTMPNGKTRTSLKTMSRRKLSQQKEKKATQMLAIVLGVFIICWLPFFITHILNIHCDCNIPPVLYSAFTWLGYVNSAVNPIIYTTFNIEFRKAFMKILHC
Method in brief: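 Rat caudate-putamen homogenate incubated with 75 pM [3H]nemonapride at 30 °C for 90 min. Nonspecific binding defined with 10 µM haloperidol. Bound radioactivity collected on glass fiber filters and counted. IC50 ± SE from ≥6-concentration inhibition curves, converted to Ki by Cheng-Prusoff using the radioligand Kd.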

[7] = molecular target: T4, Adrenergic receptor alpha-1; test: Binding affinity at Alpha-1 adrenergic receptor using rat forebrain cells with prazosin (0.20 nM) as radioligand and […] as blank agent
[8] = molecular target: T4, Adrenergic receptor alpha-1; test: Binding affinity (Ki) at Alpha-1 adrenergic receptor using rat forebrain cells with prazosin (0.20 nM) as a radioligand and […] as a blank agent
[9] = molecular target: T1, 5-hydroxytryptamine receptor 2A; test: Binding affinity against 5-hydroxytryptamine 2A receptor in humans
Method in brief: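 Membranes of transfected COS-7 cells expressing human 5-HT2A, with 1.0 nM [3H]ketanserin, room temperature, 60 min. 10 µM altanserin as blank. Filtration and scintillation counting. Ki obtained by Cheng-Prusoff from the radioligand apparent Kd.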

| pKi [1] | pKi [2] | pKi [3] | pKi [4] | Ki [5] | pKi (D(2) dopamine receptor) | SMILES | also measured |
| --- | --- | --- | --- | --- | --- | --- | --- |
| 9.29 | 7.78 | 7.31 | 8.06 | 244 nM | 7.29 | O=C(c1ccc(F)cc1)C1CCN(CCc2cccc(I)c2)CC1 | Ki [6]: 4.92 nM |
| 7.49 | – | – | – | – | – | OC(c1ccc(F)cc1)C1CCN(CCc2ccc(I)cc2)CC1 (stereo not drawn) | – |
| 8.44 | 6.84 | 6.52 | 8.14 | 381 nM | 6.75 | O=C(c1ccc(F)cc1)C1CCN(CCc2ccc(I)cc2)CC1 | Ki [8]: 26.1 nM |
| 8.94 | – | – | – | – | – | O=[N+]([O-])c1ccc(C(O)C2CCN(CCc3ccccc3)CC2)cc1 (stereo not drawn) | – |
| 8.71 | 7.45 | 6.86 | 8.43 | 140 nM | 8.89 | O=C(c1ccc(F)cc1)C1CCN(CCc2ccccc2I)CC1 | Ki [7]: 24.8 nM |
| 7.90 | – | – | – | – | – | O=C(c1ccc(F)cc1)C1CCN(Cc2cccc(I)c2)CC1 | – |
| 7.88 | – | – | – | – | – | OC(c1ccc(F)cc1)C1CCN(CCc2cccc(I)c2)CC1 (stereo not drawn) | – |
| 8.03 | – | – | – | – | – | O=C(c1ccc([N+](=O)[O-])cc1)C1CCN(CCc2ccccc2)CC1 | – |
| 6.72 | – | – | – | – | – | O=C(c1ccc(F)cc1)C1CCN(Cc2ccccc2I)CC1 | – |
| 6.64 | – | – | – | – | – | O=C(c1ccc(F)cc1)C1CCN(Cc2ccc(I)cc2)CC1 | – |
| 9.04 | 7.54 | 6.37 | 7.00 | 813 nM | < 5.00 | OC(c1ccc(F)cc1)C1CCN(CCc2ccccc2I)CC1 (stereo not drawn) | Ki [8]: 108 nM |
| 8.02 | 6.31 | 5.52 | 7.20 | 614 nM | 6.34 | O=C(c1ccc(F)cc1)C1CCN(CCc2ccc(F)cc2)CC1 | Ki [7]: 33.6 nM |
| – | – | – | – | – | – | O=C(c1ccc(F)cc1)C1CCN(CCn2c(=S)[nH]c3ccccc3c2=O)CC1 [ALTANSERIN] | pKi [9]: 9.52 |

| SMILES | pKi [1] | pKi [2] | pKi [3] | pKi [4] | Ki [5] | pKi (D(2) dopamine receptor) | also measured |
| --- | --- | --- | --- | --- | --- | --- | --- |
| OC(c1ccc(F)cc1)C1CCN(CCc2ccc(F)cc2)CC1 (stereo not drawn) | 8.79 | 6.30 | < 5.00 | 5.87 | 1032 nM | < 5.00 | Ki [7]: 303 nM |
| OC(c1ccc(F)cc1)C1CCN(Cc2ccccc2I)CC1 (stereo not drawn) | < 5.00 | – | – | – | – | – | – |
| OC(c1ccc(F)cc1)C1CCN(Cc2cccc(I)c2)CC1 (stereo not drawn) | < 5.00 | – | – | – | – | – | – |
| OC(c1ccc(F)cc1)C1CCN(Cc2ccc(I)cc2)CC1 (stereo not drawn) | < 5.00 | – | – | – | – | – | – |
